Assay results reported in PubChem BioAssay.
Inconclusive results are not listed.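 The calls were made as follows, unless noted: active = RAM network inhibition above 8.4% in each of two replicates, 3 SD over the compound average; inconclusive = above 8.4% inhibition in only one replicate; inactive = 8.4% inhibition or less in each replicate.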

What was measured:
[1] = OD615 S. cerevisiae growth inhibition, permissive medium, pilot counter-assay, permissive growth control for S. cerevisiae lifespan shortening project (AID 705;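 active = growth inhibition above 25% in both replicates, a cutoff set 3 SD above the mean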); settings: OD615, 24 h, at 10 µM, active compounds read high
Method in brief: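 Test system: Saccharomyces cerevisiae strain carrying genetically modified DeaD replicative-lifespan system; buffer or medium: SC raffinose/galactose permissive medium; dosing: one dose 10 µM, DMSO 0.25% final; times: 24 h exposure, 30 °C; measured by: OD at 615 nm; read-out basis: growth inhibition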

[2] = Restrictive medium S. cerevisiae growth inhibition, OD615, pilot screen of yeast lifespan reduction project, restrictive growth control (AID 706;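 active = growth inhibition above a set limit, 3 SD over mean compound inhibition, in both replicates, cut at about 43% in these data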;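 also: modified DeaD lifespan yeast strain shifted to restrictive glucose medium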); settings: OD615, 48 h, at 10 µM, active compounds read high
Method in brief: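 material = engineered S. cerevisiae DeaD strain | buffer or medium = glucose-based CSMM-D restrictive medium | dosing = one concentration, 10 µM final, 0.25% DMSO | schedule = 4 h pre-growth plus 48 h compound exposure, 30 °C | detection = OD615 absorbance reading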

[3] = viability gain of MRP-1-high H69AR cells under doxorubicin, pilot screen, MRP-1 activator project, CellTiter-Glo, duplicate (AID 807;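 active = viability increase at or above a cutoff of the median across tested compounds plus 3 SD, cut at about 8.5% in these data, passing the limit was not always enough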;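 also: compound pretreatment 18-22 h then 72 h combined with doxorubicin; 0% = doxorubicin alone and 100% = vehicle without doxorubicin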); settings: H69AR viability with doxorubicin, CellTiter-Glo luminescence; at 10 µM; active compounds read high
[4] = growth suppression of beta-catenin knockout HCT116, pilot screen, human colon tumor cells (AID 823;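 active = cell viability at or below a set limit in both duplicate runs, the limit being the all-compound median minus 4 SD, cut at about 23% in these data, passing the limit was not always enough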;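 also: 0% = wells killed by 20 µM Hyamine and 100% = untreated DMSO cell wells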); settings: CellTiter-Glo, 60 h, at 10 µM, active compounds read low
[5] = growth suppression of PTEN-deleted HCT116, pilot screen, cell-based, HCT116 clonal line, CellTiter-Glo (AID 824;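 active = viability at or below 27.92% in each of two runs, the all-compound median minus 4 SD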;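 also: 0% = 20 µM Hyamine control and 100% = vehicle cell control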); settings: 60 h, at 10 µM, active compounds read low
[6] = inhibitors of the yeast RAM network, pilot screen, dse1pr::URA3 reporter, 5-FOA selection (AID 869;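 active = inhibition over a set limit, the all-compound mean plus 3 SD, in both replicate runs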;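 also: 0% = DMSO wells with no growth and 100% = 10 µM 1-NA-PP1 with full growth; RAM network block rescues cells from 5-FOA so hits raise OD615 growth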); settings: S. cerevisiae dse1pr::URA3 5-FOA growth, OD615, 2 d; at 10 µM; active compounds read high; strain carries analog-sensitive mutant Cbk1 kinase
[7] = RAM signaling pathway blockade in yeast – S. cerevisiae, Pdr1DBD-CYC8 efflux-inhibited sensitized strain, primary screen (AID 1298);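 also: 0% = DMSO untreated cells without growth and 100% = 10 µM 1-NA-PP1 full growth; higher means more yeast growth rescued from 5-FOA killing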; settings: S. cerevisiae cbk1-as DSE1-URA3 strain, 5-FOA growth OD615, 2 d; at 50 µM; active compounds read high

CN1CCN(S(=O)(=O)c2ccc3c4c(cccc24)C(=O)N3)CC1
inactive: growth inhibition [1] -11.8% | growth inhibition [2] -4.42% | viability increase [3] -2% | viability [4] 110% | viability [5] 96.4% | inhibition [6] 1.18% | RAM network inhibition [7] 1.28%

CC(NS(=O)(=O)c1ccc(Br)cc1)C(c1cccs1)N1CCN(C)CC1 (centres undefined)
inactive: growth inhibition [1] -5.18% | growth inhibition [2] 3.13% | viability increase [3] -2.85% | viability [4] 78.2% | viability [5] 84.2% | inhibition [6] 0.53% | RAM network inhibition [7] 0.88%

COC(=O)C1C(=O)c2c([nH]c(C(=O)OC3CCCCC3)c2C)CC1C (centres undefined)
inactive: growth inhibition [1] -2.87% | growth inhibition [2] 2.14% | viability increase [3] 2.69% | viability [4] 107% | viability [5] 104% | inhibition [6] 0.105% | RAM network inhibition [7] 2.04%

Cc1ccc(/C(O)=C2\C(=O)C(=O)N(CCN(C)C)C2c2ccccc2F)cc1 (centres undefined)
inactive: growth inhibition [1] -10.5% | growth inhibition [2] -5.25% | viability increase [3] -2.92% | viability [4] 88.3% | viability [5] 87.1% | inhibition [6] -0.9% | RAM network inhibition [7] -1.02%

CCC(C#CCN1CCOCC1)(CC)OCCC#N
inactive: growth inhibition [1] -6.57% | growth inhibition [2] -3.89% | viability increase [3] -0.51% | viability [4] 97% | viability [5] 95.9% | inhibition [6] 1.35% | RAM network inhibition [7] 0.88%

COc1cccc(-n2c(=O)[nH]cc(C(=O)Nc3ccc(NC(C)=O)cc3)c2=O)c1
inactive: growth inhibition [1] -13.3% | growth inhibition [2] 4% | viability increase [3] 0.63% | viability [4] 106% | viability [5] 96.6% | inhibition [6] 3.3% | RAM network inhibition [7] 4.32%

CCOC(=O)CSc1nc2sc(C(=O)O)c(C)c2c(=O)[nH]1
inactive: growth inhibition [1] 0.2% | growth inhibition [2] -4.45% | viability increase [3] -1.82% | viability [4] 102% | viability [5] 103% | inhibition [6] 1.92% | RAM network inhibition [7] 3.85%

COc1ccc(O)c(-c2[nH]ncc2C(=O)c2ccccc2)c1
inactive: growth inhibition [1] -14.7% | growth inhibition [2] -2.28% | viability increase [3] -2.45% | viability [4] 101% | viability [5] 94.8% | inhibition [6] 1.27% | RAM network inhibition [7] 4.35%

Cc1ccc(CNC(=O)c2ccc(Br)o2)cc1
inactive: growth inhibition [1] -14.5% | growth inhibition [2] -1.29% | viability increase [3] -0.67% | viability [4] 96.9% | viability [5] 98.1% | inhibition [6] 0.885% | RAM network inhibition [7] 3.41%

CCCNC(=O)C1CC(=O)N(c2ccc(OCC(=O)Nc3cccc(C)c3C)cc2)C1 (centres undefined)
inactive: growth inhibition [1] -13.4% | growth inhibition [2] -14.8% | viability increase [3] -1.99% | viability [4] 106% | viability [5] 97.7% | inhibition [6] 2.35% | RAM network inhibition [7] 1.01%

COc1cccc(CNC(=O)Cn2cc3c(n2)CCCC3)c1
inactive: growth inhibition [1] -7.1% | growth inhibition [2] 4.65% | viability increase [3] 0.16% | viability [4] 100% | viability [5] 93.2% | inhibition [6] 1.44% | RAM network inhibition [7] 3.05%

Cc1ccc(NC(=O)c2c(O)c3ccccc3n(C)c2=O)nc1
inactive: growth inhibition [1] -3.92% | growth inhibition [2] 9.36% | viability increase [3] -5.52% | viability [4] 75.3% | viability [5] 70.2% | inhibition [6] 0.36% | RAM network inhibition [7] -1.46%

CCCCCOc1ccc(NC(=O)CCCC(=O)O)cc1
inactive: growth inhibition [1] -3.13% | growth inhibition [2] 2.42% | viability increase [3] -0.75% | viability [4] 91.1% | viability [5] 97.8% | inhibition [6] -0.545% | RAM network inhibition [7] 1.02%

CCCc1nc(C)c(-c2ccc(OC)c(OC)c2)c(=O)[nH]1
inactive: growth inhibition [1] -17.9% | growth inhibition [2] -15.2% | viability increase [3] -0.18% | viability [4] 101% | viability [5] 95.3% | inhibition [6] 2.53% | RAM network inhibition [7] 0.84%

Cc1cc(N2C(=O)C3CC=CCC3C2=O)cc(C)c1Br (centres undefined)
inactive: growth inhibition [1] -3.4% | growth inhibition [2] -11.6% | viability increase [3] -1.05% | viability [4] 95.5% | viability [5] 95.2% | inhibition [6] 2.22% | RAM network inhibition [7] 6.44%

Cc1nc2sc(C(c3cccs3)N3CCN(C(=O)c4ccco4)CC3)c(O)n2n1 (centres undefined)
inactive: growth inhibition [1] -1.15% | growth inhibition [2] -6.47% | viability increase [3] -3.62% | viability [4] 102% | viability [5] 100% | inhibition [6] 0.74% | RAM network inhibition [7] -1.05%

CCCCn1c2nc3ccccc3nc2c2c(=N)oc(C)nc21
inactive: growth inhibition [1] -7.3% | growth inhibition [2] -6.79% | viability increase [3] -4.49% | viability [4] 96.6% | viability [5] 85.1% | inhibition [6] 0.265% | RAM network inhibition [7] 0.62%

CCOC(=O)C1=C(O)/C(=C/N(C)C)N=C1C
inactive: growth inhibition [1] 4.34% | growth inhibition [2] 5.5% | viability increase [3] -0.31% | viability [4] 103% | viability [5] 106% | inhibition [6] 3.19% | RAM network inhibition [7] 0.56%

CC1CCCCN1CCNC(=O)c1cc2c(=O)n(C)c3ccccc3c2n1C (centres undefined)
inactive: growth inhibition [1] -12.9% | growth inhibition [2] -9.04% | viability increase [3] -6.71% | viability [4] 78.9% | viability [5] 72.7% | inhibition [6] 2.5% | RAM network inhibition [7] 1.31%

C=CCN(C(=O)CN1CCOCC1)c1nc(C)c(-c2ccccc2)s1
inactive: growth inhibition [1] -16.4% | growth inhibition [2] -12.9% | viability increase [3] -3.35% | viability [4] 91.9% | viability [5] 87.4% | inhibition [6] -0.245% | RAM network inhibition [7] 0.88%

Cc1ccc(S(=O)(=O)N(C)CCCC(=O)N2CCOCC2)cc1
inactive: growth inhibition [1] -17.3% | growth inhibition [2] -6.47% | viability increase [3] -1.27% | viability [4] 101% | viability [5] 96.1% | inhibition [6] 1.17% | RAM network inhibition [7] 3.03%

COc1ccc(C(=O)c2cn[nH]c2-c2cc(Cl)ccc2O)cc1
inactive: growth inhibition [1] 3.93% | growth inhibition [2] 4.28% | viability increase [3] -1.77% | viability [4] 87.7% | viability [5] 78.7% | inhibition [6] 1.17% | RAM network inhibition [7] 3.53%

c1nnc2c3c4c(sc3ncn12)CCC4
inactive: growth inhibition [1] -1.74% | growth inhibition [2] 15.2% | viability increase [3] -3.97% | viability [4] 96.6% | viability [5] 107% | inhibition [6] 1.25% | RAM network inhibition [7] 6.33%

COc1ccc(NC(=O)C2=C(C)NC(=O)NC2c2cccc(OC)c2OC)c(OC)c1 (centres undefined)
inactive: growth inhibition [1] -15.4% | growth inhibition [2] -22.3% | viability increase [3] 0.09% | viability [4] 103% | viability [5] 103% | inhibition [6] 0.405% | RAM network inhibition [7] -1.04%

Cc1ccc(C(=O)NCCCCNC(=O)c2ccc(C)o2)o1
inactive: growth inhibition [1] -5.8% | growth inhibition [2] -4.64% | viability increase [3] -1.97% | viability [4] 106% | viability [5] 96.3% | inhibition [6] 3.56% | RAM network inhibition [7] 4.03%

COc1ccc(-c2cn3c(C)c(C(=O)N4CCCc5ccccc54)sc3n2)cc1
inactive: growth inhibition [1] 0.505% | growth inhibition [2] 24.2% | viability increase [3] -3.31% | viability [4] 64.9% | viability [5] 65.6% | inhibition [6] 0.565% | RAM network inhibition [7] 3.08%

CC(=O)NC1(c2ccccc2)CCN(Cc2nnnn2C(C)(C)C)CC1
inactive: growth inhibition [1] -11.8% | growth inhibition [2] -17.9% | viability increase [3] -0.8% | viability [4] 102% | viability [5] 96% | inhibition [6] 3.53% | RAM network inhibition [7] 1.62%

CCC(C)Nc1ncnc2c1cnn2Cc1ccc(Cl)cc1 (centres undefined)
inactive: growth inhibition [1] -13.7% | growth inhibition [2] -18.8% | viability increase [3] 6.18% | viability [4] 85.5% | viability [5] 86.7% | inhibition [6] -0.295% | RAM network inhibition [7] 2.14%

CCC/C(O)=C1\C(=O)CC(C)(C)CC1=Nc1ccccc1OC
inactive: growth inhibition [1] -18.3% | growth inhibition [2] -21.1% | viability increase [3] -2.83% | viability [4] 87.6% | viability [5] 87% | inhibition [6] 3.95% | RAM network inhibition [7] 9.85%

O=C(Nc1ccc2c(c1)OCO2)c1ccncc1
inactive: growth inhibition [1] -10.6% | growth inhibition [2] 0.215% | viability increase [3] -0.85% | viability [4] 87.9% | viability [5] 90.1% | inhibition [6] 0.205% | RAM network inhibition [7] 3.42%

CC(Nc1ncnc2nc[nH]c12)c1ccccc1 (centres undefined)
inactive: growth inhibition [1] -8.48% | growth inhibition [2] 10.5% | viability increase [3] -1.31% | viability [4] 95.3% | viability [5] 88.9% | inhibition [6] 0.985% | RAM network inhibition [7] 4.02%

O=C1c2ccccc2C(O)N1c1ccc(Cl)cc1 (centres undefined)
inactive: growth inhibition [1] -8.19% | growth inhibition [2] -7.83% | viability increase [3] -0.07% | viability [4] 93.4% | viability [5] 95.5% | inhibition [6] 0.58% | RAM network inhibition [7] 1.49%

Nc1c(Br)cc(Br)c(N2CCCC2=O)c1Br
inactive: growth inhibition [1] -6.31% | growth inhibition [2] -7.93% | viability increase [3] -2.68% | viability [4] 92.6% | viability [5] 92.7% | inhibition [6] 1.68% | RAM network inhibition [7] 0.63%

CC(=O)c1c(NC(=O)C(C)C)nc(C)nc1-c1ccccc1
inactive: growth inhibition [1] -6.5% | growth inhibition [2] -8.2% | viability increase [3] -0.66% | viability [4] 98.4% | viability [5] 100% | inhibition [6] 1.69% | RAM network inhibition [7] -0.83%

CCCOc1ccc(N2CC(C(=O)Nc3ccccc3OC)CC2=O)cc1 (centres undefined)
inactive: growth inhibition [1] -15.6% | growth inhibition [2] -6.16% | viability increase [3] 0.54% | viability [4] 105% | viability [5] 93.7% | inhibition [6] 0.11% | RAM network inhibition [7] 2.24%

CCOc1ccc(CCNC(=O)c2nnc(Cc3ccc(F)cc3)o2)cc1OCC
inactive: growth inhibition [1] -5.33% | growth inhibition [2] 7.65% | viability increase [3] -2.55% | viability [4] 103% | viability [5] 95.2% | inhibition [6] 1.5% | RAM network inhibition [7] 5.06%

Cc1cc(C)cc(NC(=O)CSc2nnc(-c3ccccc3)n2N)c1
inactive: growth inhibition [1] 5.25% | growth inhibition [2] 7.08% | viability increase [3] -3.11% | viability [4] 98.1% | viability [5] 97.1% | inhibition [6] 2.74% | RAM network inhibition [7] 4.66%
